High-throughput results as filed in PubChem.
Hits are enriched below; roughly 3% of the tested compounds scored in any of these assays.
SENP6 block – inhibitors of human SENP6 protease; Q9GZR1; Recombinant SENP6 catalytic domain, aminoluciferin luminescence; inhibition, % at 10 µM; 330,000 compounds, 1.8% hits;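 active = inhibition above about 50% at the single tested dose, limit read from the data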;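 also: plate controls were DMSO wells with enzyme for no effect and DMSO wells lacking enzyme for full effect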
UBC13 polyUb – blocks human UBC13 polyubiquitin chain formation | inhibition, % at 20 µM | 330,000 compounds, 0.47% hits | AID 485273 | P61088 | TR-FRET; in the data active = inhibition above about 45%, passing the limit was not always enough
Target sequence (P61088 whole entry, looked up): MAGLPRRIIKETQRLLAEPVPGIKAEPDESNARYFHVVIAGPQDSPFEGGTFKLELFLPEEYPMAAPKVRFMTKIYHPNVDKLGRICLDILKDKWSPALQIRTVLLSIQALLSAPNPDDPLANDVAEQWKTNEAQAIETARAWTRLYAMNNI
SENP7 inh – blocks the human protease SENP7; Q9BQF6; recombinant SENP7, Z-RLRGG-aminoluciferin luminescence, 40 min; inhibition, % at 5 µM; 330,000 compounds, 1.5% hits;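 active = inhibition above about 50% at the single test dose, limit read from the data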;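 also: plate controls were DMSO with enzyme for no effect and no enzyme buffer wells for full effect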
SENP8 block-1 – blocks human SENP8 cleavage of Nedd8 substrate; Q96LD8; recombinant SENP8, Nedd8 substrate fluorescence; inhibition, % at 20 µM; 360,000 compounds, 0.64% hits; AID 602440; in the data active = inhibition mostly above about 40%, no sharp cut-off; inactive = mostly below about 27%
Target sequence (Q96LD8 whole entry, looked up): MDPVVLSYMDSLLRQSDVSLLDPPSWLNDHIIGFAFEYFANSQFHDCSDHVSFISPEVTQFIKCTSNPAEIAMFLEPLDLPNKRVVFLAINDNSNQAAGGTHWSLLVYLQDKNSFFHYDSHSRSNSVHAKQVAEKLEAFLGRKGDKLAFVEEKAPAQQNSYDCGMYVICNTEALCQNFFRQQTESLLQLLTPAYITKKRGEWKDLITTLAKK
Apaf-1 inh – blocks human Apaf-1 apoptosome activity; AID 489030; 330,000 compounds, 0.71% hits; O14727; reconstituted apoptosome caspase-3 activity, DEVD-Rh110 fluorescence; inhibition, % at 20 µM; active = inhibition of at least 40% at 20 µM;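 also: plate controls were DMSO wells for no effect and DEVD-CHO caspase inhibitor wells for full effect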
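Material: reconstituted apoptosome with Apaf-1, cytochrome c, caspase-9, procaspase-3, dATP. Technique: Rh110 fluorescence intensity. Buffer or medium: pH 7.5 Hepes buffer with CHAPS, BSA, DTT. Times: 30 min plus 50 min, RT.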
SENP8 block-2 – SENP8 protease inhibition. AID 2540. 330,000 compounds, 1.2% hits. purified SENP8, Z-RLRGG-aminoluciferin cleavage, luminescence. Q96LD8. inhibition, % at 10 µM; in the data active = inhibition above about 50%
SENP8 confirm – confirmation of human SENP8 protease inhibitors. inhibition, % at 12.5 µM. AID 488912. shares compounds with SENP7 inh. Recombinant SENP8, Z-RLRGG-aminoluciferin luminescence, 60 min. 6,200 compounds, 40% hits;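 active = mean inhibition across replicates above about 50%, limit read from the data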
SENP6 confirm – human SENP6 inhibition, confirmed | 6,200 compounds, 58% hits | shares compounds with SENP7 inh | inhibition, % at 12.5 µM | AID 488915 | recombinant SENP6, Z-RLRGG-aminoluciferin luminescence
SENP7 confirm – human SENP7 inhibition, confirmed; shares compounds with SENP7 inh; recombinant SENP7, Z-RLRGG-aminoluciferin luminescence, 40 min; inhibition, % at 12.5 µM; 6,200 compounds, 69% hits; AID 488917
Casp3 SENP sel – caspase-3 inhibition (SENP selectivity assay). shares compounds with SENP7 inh. inhibition, % at 12.5 µM. 6,200 compounds, 60% hits. purified caspase-3, Z-DEVD-aminoluciferin luminescence, 60 min;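 active = mean inhibition above about 50%, limit read from the data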;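 also: plate controls were enzyme with DMSO for no effect and wells without caspase-3 for full effect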
Target sequence (P42574 28-227 limits assumed): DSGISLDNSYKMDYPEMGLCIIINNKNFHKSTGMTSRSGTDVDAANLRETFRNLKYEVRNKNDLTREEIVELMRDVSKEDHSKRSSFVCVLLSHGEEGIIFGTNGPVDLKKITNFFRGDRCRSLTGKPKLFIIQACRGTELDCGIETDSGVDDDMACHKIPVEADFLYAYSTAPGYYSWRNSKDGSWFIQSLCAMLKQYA
SENP luc ctr – counter-screen for SENP inhibitors: luminescence interference. shares compounds with SENP7 inh. inhibition, % at 12.5 µM. Pre-incubated SENP8/Z-RLRGG-aminoluciferin, luciferase luminescence interference. 6,200 compounds, 39% hits;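 active = mean inhibition above about 50% when retested at one dose, limit read from the data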;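 also: plate controls were DMSO wells with completed reaction for no effect and substrate without enzyme for full effect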
* marks the source's active call; other numbers are inactive results; i = inactive; . = no result shown.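 The calls were made as follows, unless noted: active = mean inhibition above about 50% in the one-dose retest (limit read from the data); inactive = the rest.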

SMILES | SENP6 block | UBC13 polyUb | SENP7 inh | SENP8 block-1 | Apaf-1 inh | SENP8 block-2 | SENP8 confirm | SENP6 confirm | SENP7 confirm | Casp3 SENP sel | SENP luc ctr
O=C(N/N=C/c1cc2c(cc1Cl)OCO2)c1cccc(Br)c1 | 51* | -8 | 48 | -139 | 13 | 5 | 15 | 22 | 33 | 31 | 8
Nc1ccc(-c2nc3c(ccc4ccccc43)[nH]2)cc1 | 59* | 2 | 31 | i | -26 | 31 | 24 | 21 | 37 | 18 | -3
Nc1cccc2cc(-c3ccccc3)oc12 | 55* | 14 | 48 | -497 | 0 | 36 | 34 | 35 | 72* | 32 | 53*
CCOc1ccc2oc(C(=O)Nc3cc(C)ccn3)c(C)c2c1 | 93* | 4 | 97* | -220 | 16 | 90* | 38 | 63* | 76* | 83* | 22
CS(=O)(=O)N1N=C(c2ccc(Br)cc2)CC1c1ccc2c(c1)OCO2 (centres undefined) | -14 | 14 | 43 | 7 | 13 | -3 | . | . | . | . | .
Cc1ccc(/C=C/C(=O)c2ccccc2)cc1 | 78* | 0 | 40 | 17 | -2 | 26 | 51* | 60* | 64* | 4 | 65*
Cc1[nH]c2ccccc2c1CCNC(=O)c1ccc2c(c1[N+](=O)[O-])C(=O)c1ccccc1C2=O | 18 | -12 | 7 | 34 | 2 | 6 | . | . | . | . | .
COc1ccc(/C=C2\CCc3ccccc3C2=O)cc1O | 99* | 2 | 95* | 4 | 15 | 95* | 96* | 99* | 101* | 92* | 95*
CCN(CC)c1ccc(C=Nc2ccc(C)cc2)c(O)c1 | 0 | 3 | -2 | 21 | 5 | -1 | . | . | . | . | .
O=c1[nH]c(N/N=C/c2ccccc2)nc2ccccc12 | 29 | 11 | 8 | -313 | 9 | -7 | . | . | . | . | .
Cc1ccccc1-c1nc2sc(-c3ccccc3)cc2c(=O)o1 | 80* | -3 | 84* | -41 | 8 | 37 | -21 | -10 | -7 | 9 | -5
Cn1c(=O)c2ncn(CC(=O)Nc3cccc(-c4nc5ccccc5s4)c3)c2n(C)c1=O | 72* | 2 | -8 | -146 | 15 | 60* | 12 | 43 | 64* | 36 | 24
O=C(Nc1ccc(Nc2ccccc2)cc1)c1ccccc1 | 1 | 6 | -16 | . | -5 | -3 | . | . | . | . | .
O=C(Cn1cc(CCO)nn1)N1CCNCC1 | 5 | 4 | -6 | 13 | -1 | 2 | . | . | . | . | .
Cc1nc2ccccc2c2c1C(=O)NC2=O | -1 | -17 | -4 | . | -4 | -8 | . | . | . | . | .
COc1ccc(-c2noc(CN(C)Cc3ccc(C)o3)n2)cc1 | -26 | 2 | 1 | 7 | -11 | -4 | . | . | . | . | .
Cc1csc(NC(=O)c2cc3c(s2)CCCC3)n1 | 95* | 15 | 93* | -106 | 5 | 89* | 95* | 96* | 101* | 88* | 86*
CC(=O)Nc1ccc(NC(=O)CNC(=O)c2cccc(C)c2)cc1 | -36 | 1 | -13 | 4 | 2 | -11 | . | . | . | . | .
CCCc1nnc(N2C(=O)c3cccc4cccc(c34)C2=O)s1 | -2 | -3 | 3 | -205 | 4 | -4 | . | . | . | . | .
CCOCC(=O)Nc1cc(C(=O)Nc2cc(C)cc(C)c2)ccc1Cl | -32 | -1 | 93* | . | -4 | 79* | 83* | 54* | 90* | 89* | 47
CCCCCN1C=CC=C/C1=C\C=C(C#N)C#N | -8 | -48 | -3 | 36 | -3 | -4 | . | . | . | . | .
COc1ccc(OCc2ccc(C(=O)O)cc2)cc1 | 84* | 8 | 68* | 31 | 5 | 51* | 81* | 76* | 94* | 62* | 78*
O=C(NNC(=O)c1ccccc1[N+](=O)[O-])c1cnccn1 | -7 | -1 | 82* | 18 | -6 | 0 | -9 | -6 | -5 | 7 | 1
COc1ccc(CCC(C)NCC2CCCCC2)cc1 (centres undefined) | 1 | 3 | 1 | 25 | 3 | 1 | . | . | . | . | .
CCc1ccc(/C=C2/SC(=S)N(CCC(=O)Nc3ccc(C(=O)O)cc3)C2=O)cc1 | 22 | -24 | 75* | 22 | -10 | 85* | 12 | 11 | 2 | 3 | -1
SMILES | SENP6 block | UBC13 polyUb | SENP7 inh | SENP8 block-1 | Apaf-1 inh | SENP8 block-2 | SENP8 confirm | SENP6 confirm | SENP7 confirm | Casp3 SENP sel | SENP luc ctr
CC1(c2ccc(Cl)cc2Cl)NC(=O)N(CC(=O)NCCC2=CCCCC2)C1=O (centres undefined) | . | . | . | -12 | . | . | . | . | . | . | .
CCC(C)NC(=O)COC(=O)c1ccc(Cl)cc1O (centres undefined) | -10 | 2 | -2 | -20 | 6 | -8 | . | . | . | . | .
CCN(CC)C(=O)[C@H]1C[C@H](CC(=O)NCCC2=CCCCC2)C(=O)N2CCc3c([nH]c4cc(CCC(=O)N(C)C)ccc34)[C@]12C | . | . | 0 | 0 | 19 | . | . | . | . | . | .
COc1ccnc2c1c(=O)n(Cc1c(F)cccc1Cl)c(=O)n2C | 7 | 9 | 8 | 6 | 3 | -3 | . | . | . | . | .
CSCC[C@H](CO)NC(=O)[C@H]1O[C@@H](n2cnc3c(N)ncnc32)[C@H](O)[C@@H]1O | . | . | . | 16 | . | . | . | . | . | . | .
N#CCCCC#Cc1ccc2c(c1)COc1c3ccccc3nn1-2 | 93* | 4 | 89* | 13 | 24 | 90* | 51* | 96* | 66* | 68* | 13
O=C(O)c1ccc(N/N=C/c2ccc(C(F)(F)F)cc2)cc1 | 101* | -9 | 98* | -76 | 12 | 96* | 99* | 99* | 102* | 94* | 98*
Cc1ccc(C)c(S(=O)(=O)NCC(=O)Nc2ccc3c(c2)OCO3)c1 | -5 | -5 | 19 | 0 | 2 | -9 | . | . | . | . | .
Cn1c(CCNC(=O)c2ccccc2F)nnc1SCC(=O)Nc1ccccc1F | -8 | 1 | 1 | 8 | -8 | 4 | . | . | . | . | .
CN(C)CCC1CCN(c2cc(C#N)c(C#N)cc2[N+](=O)[O-])CC1 | 2 | -41 | 8 | 23 | -3 | 3 | . | . | . | . | .
Cc1cc(C(=O)COC(=O)c2n[nH]c3ccccc23)c(C)n1CC1CCCO1 (centres undefined) | 86* | 3 | 13 | 21 | 17 | 87* | 47 | 92* | 99* | 90* | 77*
